{"source": "ChEMBL document CHEMBL4689842", "about": "“EUbOPEN Chemogenomics Library wave 1” (2021)", "tested_on": "HEK-293T", "assay": "Multiplex assay against HEK293T;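 for Population Tubulin-Different-Phenotype (%): share of the cells with healthy nuclei that show this phenotype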", "assay_type": "toxicity, cell-based", "settings": "human, 10 µM, compound concentration 10 uM", "summary_of_the_method": "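Phenotypes for tubulin, mitochondrial mass and membrane permeability are expressed as per cents of healthy-nucleus cells. Cells were stained live at seeding with Hoechst33342, BioTracker Green Microtubule Cytoskeleton Dye, MitoTracker Red and Annexin V Alexa Fluor 680, then imaged after compound addition on a CQ1 microscope at 37°C and 5% CO2. Machine-learning gating in CellPathfinder separated Hoechst high-intensity objects from normal cells, divided normal cells by nuclear state (healthy, pyknosed, fragmented) and divided pyknosed cells into mitotic or apoptotic.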", "note": "Values joined by “and” are separate entries in the source; they are usually repeats but may differ in a detail not shown here. Identical values can stand only once.", "data": [{"compound": "Cc1sc2c(c1C)C(c1ccc(Cl)cc1)=N[C@@H](CC(=O)OC(C)(C)C)c1nnc(C)n1-2", "values": [{"measurement": "Population Apoptotic (%)", "setting": "12 h, replicate 1", "result": "16% and 17%"}, {"measurement": "Population Fragmented Nuclei (%)", "setting": "12 h, replicate 1", "result": "19% and 13%"}, {"measurement": "Population Healthy Nuclei (%)", "setting": "12 h, replicate 1", "result": "65% and 71%"}, {"measurement": "Population Hoechst High Intensity Objects (%)", "setting": "12 h, replicate 1", "result": "14% and 8%"}, {"measurement": "Population Membrane Permeable-Phenotype (%)", "setting": "12 h, replicate 1", "result": 3, "unit": "%"}, {"measurement": "Population Mitochondria Different-Phenotype (%)", "setting": "12 h, replicate 1", "result": "6% and 5%"}, {"measurement": "Population Mitotic Cells (%)", "setting": "12 h, replicate 1", "result": "83% and 82%"}, {"measurement": "Population Normal (%)", "setting": "12 h, replicate 1", "result": "85% and 91%"}, {"measurement": "Population Pyknosed Nuclei (%)", "setting": "12 h, replicate 1", "result": 15, "unit": "%"}, {"measurement": "Population Tubulin-Different-Phenotype (%)", "setting": "12 h, replicate 1", "result": 2, "unit": "%"}, {"measurement": "Total Cell Count", "setting": "12 h, replicate 1", "result": "561 and 772"}, {"measurement": "Population Apoptotic (%)", "setting": "12 h, replicate 2", "result": "6% and 3%"}, {"measurement": "Population Fragmented Nuclei (%)", "setting": "12 h, replicate 2", "result": "14% and 12%"}, {"measurement": "Population Healthy Nuclei (%)", "setting": "12 h, replicate 2", "result": 79, "unit": "%"}, {"measurement": "Population Hoechst High Intensity Objects (%)", "setting": "12 h, replicate 2", "result": "3% and 4%"}, {"measurement": "Population Membrane Permeable-Phenotype (%)", "setting": "12 h, replicate 2", "result": 0, "unit": "%"}, {"measurement": "Population Mitochondria Different-Phenotype (%)", "setting": "12 h, replicate 2", "result": "10% and 11%"}, {"measurement": "Population Mitotic Cells (%)", "setting": "12 h, replicate 2", "result": "93% and 96%"}, {"measurement": "Population Normal (%)", "setting": "12 h, replicate 2", "result": "96% and 95%"}, {"measurement": "Population Pyknosed Nuclei (%)", "setting": "12 h, replicate 2", "result": "5% and 7%"}, {"measurement": "Population Tubulin-Different-Phenotype (%)", "setting": "12 h, replicate 2", "result": 0, "unit": "%"}, {"measurement": "Total Cell Count", "setting": "12 h, replicate 2", "result": "1959 and 1675"}, {"measurement": "Population Apoptotic (%)", "setting": "24 h, replicate 1", "result": "16% and 12%"}, {"measurement": "Population Fragmented Nuclei (%)", "setting": "24 h, replicate 1", "result": "17% and 9%"}, {"measurement": "Population Healthy Nuclei (%)", "setting": "24 h, replicate 1", "result": "70% and 80%"}, {"measurement": "Population Hoechst High Intensity Objects (%)", "setting": "24 h, replicate 1", "result": "11% and 10%"}, {"measurement": "Population Membrane Permeable-Phenotype (%)", "setting": "24 h, replicate 1", "result": 1, "unit": "%"}, {"measurement": "Population Mitochondria Different-Phenotype (%)", "setting": "24 h, replicate 1", "result": "7% and 3%"}, {"measurement": "Population Mitotic Cells (%)", "setting": "24 h, replicate 1", "result": "84% and 87%"}, {"measurement": "Population Normal (%)", "setting": "24 h, replicate 1", "result": "88% and 89%"}, {"measurement": "Population Pyknosed Nuclei (%)", "setting": "24 h, replicate 1", "result": "11% and 10%"}, {"measurement": "Population Tubulin-Different-Phenotype (%)", "setting": "24 h, replicate 1", "result": "2% and 1%"}, {"measurement": "Total Cell Count", "setting": "24 h, replicate 1", "result": "472 and 770"}, {"measurement": "Population Apoptotic (%)", "setting": "24 h, replicate 2", "result": 5, "unit": "%"}, {"measurement": "Population Fragmented Nuclei (%)", "setting": "24 h, replicate 2", "result": "19% and 20%"}, {"measurement": "Population Healthy Nuclei (%)", "setting": "24 h, replicate 2", "result": "76% and 75%"}, {"measurement": "Population Hoechst High Intensity Objects (%)", "setting": "24 h, replicate 2", "result": 5, "unit": "%"}, {"measurement": "Population Membrane Permeable-Phenotype (%)", "setting": "24 h, replicate 2", "result": 0, "unit": "%"}, {"measurement": "Population Mitochondria Different-Phenotype (%)", "setting": "24 h, replicate 2", "result": 5, "unit": "%"}, {"measurement": "Population Mitotic Cells (%)", "setting": "24 h, replicate 2", "result": 94, "unit": "%"}, {"measurement": "Population Normal (%)", "setting": "24 h, replicate 2", "result": 94, "unit": "%"}, {"measurement": "Population Pyknosed Nuclei (%)", "setting": "24 h, replicate 2", "result": "4% and 3%"}, {"measurement": "Population Tubulin-Different-Phenotype (%)", "setting": "24 h, replicate 2", "result": 0, "unit": "%"}, {"measurement": "Total Cell Count", "setting": "24 h, replicate 2", "result": "1813 and 2044"}]}]}
